The values that follow come from ChEMBL document CHEMBL1143558, “Discovery of a novel series of peroxisome proliferator-activated receptor alpha/gamma dual agonists for the treatment of type 2 diabetes and dyslipidemia” (J Med Chem, 2005).

pEC50, pIC50: −log10 of the molar value.

Assay [1] has as its target T1, Peroxisome proliferator-activated receptor alpha (Homo sapiens, UniProt Q07869).
T1 sequence (Q07869 whole entry): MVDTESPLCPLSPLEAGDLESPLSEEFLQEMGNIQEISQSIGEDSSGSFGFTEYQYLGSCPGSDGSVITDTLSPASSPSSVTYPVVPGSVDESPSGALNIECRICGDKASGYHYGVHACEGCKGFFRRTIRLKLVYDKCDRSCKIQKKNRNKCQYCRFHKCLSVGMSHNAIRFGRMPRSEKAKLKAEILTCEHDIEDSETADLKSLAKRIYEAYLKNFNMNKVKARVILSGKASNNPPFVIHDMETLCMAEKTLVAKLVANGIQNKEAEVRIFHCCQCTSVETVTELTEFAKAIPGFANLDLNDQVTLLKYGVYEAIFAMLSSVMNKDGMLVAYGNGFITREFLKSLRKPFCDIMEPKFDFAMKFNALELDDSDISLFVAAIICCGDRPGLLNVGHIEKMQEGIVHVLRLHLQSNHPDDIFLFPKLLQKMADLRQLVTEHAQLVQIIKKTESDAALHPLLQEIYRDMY
Nature of the assay: Inhibition of human Peroxisome proliferator activated receptor alpha binding.

The target of assay [2] is T2, Peroxisome proliferator-activated receptor gamma (Homo sapiens, UniProt P37231).
T2 sequence (P37231 whole entry): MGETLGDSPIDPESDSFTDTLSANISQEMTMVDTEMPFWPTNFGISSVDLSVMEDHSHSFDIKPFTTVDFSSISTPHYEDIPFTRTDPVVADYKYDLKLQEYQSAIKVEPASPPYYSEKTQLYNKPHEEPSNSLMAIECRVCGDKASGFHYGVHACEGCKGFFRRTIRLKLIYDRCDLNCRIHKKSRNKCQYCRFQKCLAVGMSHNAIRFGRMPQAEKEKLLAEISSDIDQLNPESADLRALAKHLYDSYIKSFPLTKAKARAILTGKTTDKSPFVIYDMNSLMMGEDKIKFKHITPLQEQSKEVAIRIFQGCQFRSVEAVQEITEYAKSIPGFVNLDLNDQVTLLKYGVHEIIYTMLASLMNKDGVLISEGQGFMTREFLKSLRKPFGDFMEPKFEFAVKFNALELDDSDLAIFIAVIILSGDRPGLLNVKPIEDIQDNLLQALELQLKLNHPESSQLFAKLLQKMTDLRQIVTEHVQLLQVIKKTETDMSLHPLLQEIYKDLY
Description: Inhibition of human Peroxisome proliferator activated receptor gamma binding.

The target in assay [3] is T1, Peroxisome proliferator-activated receptor alpha. Nature of the assay: Effective concentration against human Peroxisome proliferator activated receptor alpha in Gal4 transactivation assay; Not active at 3 uM. In a few lines: (§1)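 Chimeric GAL4-hPPARα or GAL4-hPPARγ transactivation assay in transiently transfected COS-1 cells. Compounds were titrated up to 3 µM, the highest concentration tested. […] "Not active" means no activity at 3 µM.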

Assay [4] deals with T2, Peroxisome proliferator-activated receptor gamma. Description: Effective concentration against human Peroxisome proliferator activated receptor gamma in Gal4 transactivation assay; Not active at 3 uM. The method, boiled down:
as §1

The target is the same in assay [5]. Description: Effective concentration against human Peroxisome proliferator activated receptor gamma in Gal4 transactivation assay.
Assay [6] addresses T1, Peroxisome proliferator-activated receptor alpha. Description: Effective concentration against human Peroxisome proliferator activated receptor alpha in Gal4 transactivation assay.
For assay [7], the target named is T2, Peroxisome proliferator-activated receptor gamma. Nature of the assay: Maximal effect against human Peroxisome proliferator activated receptor gamma in Gal4 transactivation assay. In a few lines: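 Chimeric GAL4-hPPARγ transactivation assay in transiently transfected COS-1 cells. The response is given as percent at 3 µM, the mean of n = 3.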
For assay [8], the target named is T3, Peroxisome proliferator-activated receptor alpha (Mus musculus, UniProt P23204).
T3 sequence (P23204 whole entry): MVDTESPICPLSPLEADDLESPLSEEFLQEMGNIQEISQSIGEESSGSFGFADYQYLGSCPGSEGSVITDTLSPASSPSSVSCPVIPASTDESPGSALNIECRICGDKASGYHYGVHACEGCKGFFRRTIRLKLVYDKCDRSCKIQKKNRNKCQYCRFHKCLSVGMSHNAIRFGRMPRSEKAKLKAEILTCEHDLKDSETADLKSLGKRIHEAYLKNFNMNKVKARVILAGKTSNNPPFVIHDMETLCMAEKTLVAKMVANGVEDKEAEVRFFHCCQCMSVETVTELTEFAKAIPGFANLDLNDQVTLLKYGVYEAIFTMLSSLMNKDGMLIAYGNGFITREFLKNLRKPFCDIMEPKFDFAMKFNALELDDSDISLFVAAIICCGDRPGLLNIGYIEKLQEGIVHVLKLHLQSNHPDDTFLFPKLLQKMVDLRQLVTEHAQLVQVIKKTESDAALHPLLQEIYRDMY
Description: Agonist activity against mouse Peroxisome proliferator activated receptor alpha. The format is functional. The method, boiled down: (§2)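 Chimeric GAL4 fusions carrying the PPARα receptor from dog, hamster or mouse, constructed like the human transactivation assay. Run in transiently transfected COS-1 cells, with agonist activity read as EC50.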

Assay [9] deals with T4, Peroxisome proliferator-activated receptor alpha (Canis lupus familiaris, UniProt Q95N78).
T4 sequence (Q95N78 whole entry): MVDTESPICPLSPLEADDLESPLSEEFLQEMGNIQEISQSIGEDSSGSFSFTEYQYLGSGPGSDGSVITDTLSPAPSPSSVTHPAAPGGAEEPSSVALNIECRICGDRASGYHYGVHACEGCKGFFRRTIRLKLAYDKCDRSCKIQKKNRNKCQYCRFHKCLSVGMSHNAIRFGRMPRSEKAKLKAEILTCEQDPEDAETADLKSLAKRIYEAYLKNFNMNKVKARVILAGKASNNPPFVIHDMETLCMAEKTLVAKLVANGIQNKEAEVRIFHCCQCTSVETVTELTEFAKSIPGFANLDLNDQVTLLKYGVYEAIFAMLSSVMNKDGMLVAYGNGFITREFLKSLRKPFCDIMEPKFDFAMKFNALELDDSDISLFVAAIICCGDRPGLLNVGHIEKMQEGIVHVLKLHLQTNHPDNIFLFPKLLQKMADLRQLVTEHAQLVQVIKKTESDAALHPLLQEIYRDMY
Nature of the assay: Agonist activity against dog Peroxisome proliferator activated receptor alpha. The class given is functional. In a few lines:
as §2

`CCCc1c(OC(C)(C)C(=O)O)ccc2c(C(F)(F)F)noc12`: the pIC50 in assay [1] and in assay [2] was < 5.00 each time. The EC50 entry in assay [3] and in assay [4] was “Not Active” throughout.

On to `CCCc1cc2c(OC)noc2c(CCC)c1OC(C)(C)C(=O)O`, for which the results for the negative logarithm of the IC50 (pIC50) in assay [1] and in assay [2] were 5.82 and 5.79, respectively. Also, the pEC50 (in general, −log10 of the EC50, conventionally taken in molar units) is 5.96 in assay [5] and 7.22 in assay [6].

For `CCCc1cc2c(C(F)(F)F)noc2c(CCC)c1OC(C)(C)C(=O)O`, the values for the pIC50 in [1] and in assay [2] were 6.64 and 5.80, respectively. In addition, the Emax in assay [7] was 25%. For the same compound, the negative-log EC50 (pEC50) is 6.74 in assay [8], 6.26 in [9] and 6.52 in assay [6].

For `CCCc1cc2c(C(F)(F)F)noc2c(CCC)c1OCC(C)(C)C(=O)O`, the pIC50 – broadly, the negative decadic logarithm of the IC50, by convention in mol/L – was < 4.30 in assay [1] and < 4.82 in [2]. Moreover, the EC50 result in assay [3] and in assay [4] was “Not Active” in each case.

Compound `CC(C)(Oc1ccc(C(=O)c2ccc(Cl)cc2)cc1)C(=O)O` [FENOFIBRIC ACID] had a pIC50 in assay [1] of 4.46. In assay [6], this compound gave a negative-log EC50 (pEC50) of 4.82.

Take `CCCc1cc2c(C(F)(F)F)noc2c(CCC)c1OC(C)C(=O)O` (configuration not stated): the pIC50 in assay [1] is 5.99; in assay [2], < 5.00. This compound also registered an Emax in [7] of 21%. In assay [6], the pEC50 was 6.21.

Regarding `CCCc1cc(C(=O)CC)cc(CCC)c1OC(C)(C)C(=O)O`, the pIC50 in assay [1] is 6.32; in assay [2] it was 5.91. Besides, the pEC50 in [5] is 5.89; in [6], 8.00.

For the compound `CCCc1cc2c(C(F)(F)F)noc2c(CCC)c1OC(C)(CC)C(=O)O` (configuration not stated), the values for the pIC50 in assay [1] and in [2] were 7.00 and < 4.82, respectively. In assay [7], this compound gave an Emax of 26%. This compound also had a pEC50 in assay [6] of 6.12.
